# Assay results from ChEMBL document CHEMBL5257120 (Bioorg Med Chem, 2023).
# Key:
# MDA-MB-231 = assay: Cytotoxicity against human MDA-MB-231 cells incubated for 72 hrs by Sulphorhodamine assay; assay type: functional, cell-based; conditions: MDA-MB-231, 72 h
# [1] = Cytotoxicity against african green monkey Vero cells incubated for 72 hrs by Sulphorhodamine assay; assay type: toxicity, cell-based; conditions: African green monkey (Chlorocebus sabaeus)
# [2] = Antiinflammatory activity in mouse peritoneal macrophage assessed as reduction in LPS-induced IL6 production at 1 ug/ml; assay type: functional; conditions: dose 1 µg/ml
# [3] = Toxicity in Swiss albino mouse assessed as change in body weight at 50 mg/kg, po administered for 7 days (reference value: 29.35 +/- 0.57 g); assay type: organism-based; conditions: in vivo, 168 h, time 7 day
# [4] = Toxicity in Swiss albino mouse assessed as change in body weight at 1000 mg/kg, po administered for 7 days (reference value: 29.35 +/- 0.57 g); assay type: organism-based; conditions: in vivo, 168 h, time 7 day
# [5] = Toxicity in Swiss albino mouse assessed as RBC level at 5 mg/kg, po administered for 7 days (reference value: 7.13 +/- 0.40 million/mm3); assay type: organism-based, Erythrocyte; conditions: in vivo, 168 h, time 7 day
# Method in brief: (§1)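 Single acute oral dose (5, 50, 300 or 1000 mg/kg) given to Swiss albino mice, n = 6, with 7-day observation. At the end, haematological and serum biochemical parameters were measured. Compared with untreated controls; mean ± SE, ANOVA, p < 0.05.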
# [6] = Toxicity in Swiss albino mouse assessed as WBC level at 1000 mg/kg, po administered for 7 days (reference value: 5.29 +/- 0.51 10^3/mm3); assay type: organism-based; conditions: in vivo, 168 h, time 7 day; method in brief: as §1
# [7] = Hepatotoxicity in Swiss albino mouse assessed as albumin level at 5 mg/kg, po administered for 7 days (reference value: 4.12 +/- 0.17 g/dl); assay type: toxicity, organism-based; conditions: in vivo, 168 h, time 7 day; method in brief: as §1
# [8] = Toxicity in Swiss albino mouse assessed as triglyceride level at 50 mg/kg, po administered for 7 days (reference value: 136.88 +/- 3.12 mg/dl); assay type: organism-based; conditions: in vivo, 168 h, time 7 day
# [9] = Toxicity in Swiss albino mouse assessed as change in absolute spleen weight at 5 to 1000 mg/kg, po administered for 7 days; assay type: organism-based; conditions: in vivo, 168 h, dose 5-1000 mg/kg, time 7 day
smiles,measurement,setting,value
COc1cc(C2/C(=C/c3ccc(/C=C/C(=O)NO)cc3)C(=O)c3cc(OC)c(OC)c(OC)c32)cc(OC)c1OC (stereo not given),IC50,MDA-MB-231,0.36 µM
same,IC50 at 72 h,[1],100 µM
same,Activity,[2],2617.2 pg/mL
same,Activity,[3],28.18 g
same,Activity,[4],27.43 g
same,Activity,[5],8.96 million/mm3
same,Activity,[6],4.73 10^3/mm3
same,Activity,[7],4.34 g/dL
same,Activity,[8],129.78 mg/dL
same,Activity,[9],Non-Toxic
